Apaf1 inhib: human Apaf-1 inhibition. reconstituted apoptosome caspase-3 activity, DEVD-Rh110 fluorescence. O14727. AID 489030. inhibition, % at 20 µM. 330,000 tested, 0.71% active; active means inhibition of at least 40% at 20 µM;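 further: plate controls were DMSO wells for no effect and DEVD-CHO caspase inhibitor wells for full effect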
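Assay system: Apoptosome proteins | Medium: pH 7.5 Hepes buffer with CHAPS, BSA, DTT | Also added: Cytochrome c and DEVD-Rh110 substrate | Times: 30 min plus 50 min, RT | Detection: Rhodamine 110 fluorescence at Ex 480/Em 540 nm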
GSTO1 counter: counter-screen for RBBP9 inhibitors: inhibitors of human GSTO1; 300,000 tested, 1.1% active; P78417; recombinant GSTO1, activity-based probe fluorescence polarization; inhibition, % at 5.96 µM; AID 1974;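 active means inhibition above the campaign mean inhibition plus 3 SD, cut at about 35% in these data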;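 further: 0% = GSTO1-1 with DMSO and 100% = wells lacking GSTO1-1 enzyme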
Target sequence (P78417 whole entry, looked up): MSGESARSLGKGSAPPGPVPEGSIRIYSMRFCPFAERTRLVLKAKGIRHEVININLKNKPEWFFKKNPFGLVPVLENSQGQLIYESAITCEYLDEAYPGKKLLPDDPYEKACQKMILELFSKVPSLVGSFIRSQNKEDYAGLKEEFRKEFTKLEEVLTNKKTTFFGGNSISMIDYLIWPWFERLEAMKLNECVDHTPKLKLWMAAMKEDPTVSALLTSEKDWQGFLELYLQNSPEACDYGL
procasp7 counter: counter-screen: procaspase-7 (human) activation | activation, % at 8.5 µM | P55210 | 330,000 tested, 0.093% active | recombinant procaspase-7, Ac-DEVD-pNA absorbance 405 nm; D23A/D198A/D206A triple mutant, cannot self-cleave; scale: DMSO 0, 5 µM enzyme 100;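 active means percent activation above the screen-wide mean plus 3 SD, cut at about 25% in these data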
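Assay system – Uncleavable procaspase-7 mutant enzyme · Quantity – 2 µM procaspase-7 mutant as dispensed · Times – 1 h preincubation, 2 h reaction · Dosing – single nominal 8.5 µM compound dose, 0.8% DMSO final · Buffer or medium – Zinc-free 50 mM HEPES buffer, pH 7.4, with NaCl and Triton X-100 · Detection – Epi-absorbance of released pNA at 405 nm, two timepoints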
procasp3 activ: activates human procaspase-3. P42574. recombinant procaspase-3 D3A, Ac-DEVD-pNA absorbance 405 nm. activation, % at 8.5 µM. 330,000 tested, 0.11% active. AID 463141;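 active means activation above the mean of all tested compounds plus 3 SD, cut at about 21% in these data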;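 further: 0% = DMSO alone and 100% = DMSO wells spiked with extra 5 µM PC-3 D3A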
Target sequence (P42574 whole entry D9A/D28A/D175A): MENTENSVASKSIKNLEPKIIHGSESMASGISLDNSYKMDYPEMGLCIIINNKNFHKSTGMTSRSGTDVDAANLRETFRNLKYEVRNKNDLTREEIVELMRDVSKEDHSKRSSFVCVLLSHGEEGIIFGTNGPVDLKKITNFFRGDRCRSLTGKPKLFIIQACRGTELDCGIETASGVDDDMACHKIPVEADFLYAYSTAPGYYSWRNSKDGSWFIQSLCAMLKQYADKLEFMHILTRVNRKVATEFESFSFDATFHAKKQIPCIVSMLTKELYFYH
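Assay system: Autoprocessing-dead procaspase-3 D3A mutant enzyme; also added: Ac-DEVD-pNA; doses: one concentration, 8.5 µM nominal, 0.8% DMSO; times: 1 h compound preincubation, 2 h substrate hydrolysis at 25 °C; technique: 405 nm absorbance of p-nitroaniline, reads at 0 and 120 min; measure: % activation between DMSO and enzyme-spiked controls; repeats: single replicate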
EBNA-1 inh: blocks EBNA-1 binding to DNA. 300,000 tested, 0.34% active. EBNA-1 DNA binding, fluorescence polarization. inhibition, % at 14.8 µM; in the data active means inhibition above about 28%
ZTA counter: ZTA (EBV) inhibition in EBNA-1 counter-screen; P03206; ZTA-DNA binding, fluorescence polarization; inhibition, % at 11 µM; 320,000 tested, 0.15% active; AID 2234; in the data active means inhibition above about 33%
* marks the source's active call; other numbers are inactive results; / = not tested or not shown. Only some compounds are listed: those with a hit (about 1.8% of all), similar ones and a draw of the others.

SMILES	Apaf1 inhib	GSTO1 counter	procasp7 counter	procasp3 activ	EBNA-1 inh	ZTA counter
CCCCCCCCC(NC(=O)c1ccc(C#N)cc1)C(=O)NCCC (configuration not stated)	-1.0	/	0.1	-5.6	/	0.9
COc1ccc(C2Nc3cccc4cccc(c34)N2)cc1	3.1	35.4*	-5.1	10.0	0.3	-0.7
Cc1ccc(C(=O)Cc2nc3ccccc3[nH]2)cc1	-0.7	-4.9	12.8	-4.8	1.9	2.6
CC(C)c1ccc(NC(=S)Nc2cccc3ccccc23)cc1	84.0*	-0.7	-13.9	-16.5	5.2	-7.9
Cc1cccc(Cc2c(C)nc3c(C(=O)N4CCN(Cc5ccc6c(c5)OCO6)CC4)cnn3c2C)c1	15.8	35.2*	3.9	-1.1	4.0	3.7
CCCc1cc(C(=O)Nc2cccc(C(C)=O)c2)no1	16.1	35.6*	-7.2	1.9	8.6	8.0
COc1ccc2c(c1)[C@H]1[C@H](CO2)[C@H](c2ccccc2)[C@]2(C)C(=O)N[C@@H](C)C(=O)N12	-3.0	/	5.5	4.0	/	7.2
CC1=NN(c2ccccc2)C(=O)C1=C(C)C	38.3	35.1*	-10.3	3.2	-12.1	-8.5
COc1ccccc1NC(=O)COc1ccc2c(c1)OCO2	12.0	7.7	4.5	3.1	0.9	-21.2
COc1ccc([C@H]2CC(=O)C=C(c3ccc(C)c([N+](=O)[O-])c3)C2)cc1	11.8	/	2.8	6.7	/	-33.3
Cc1ccc(C)n1-c1cc([N+](=O)[O-])ccc1-n1ccnc1	5.8	6.5	-5.6	-0.7	-4.7	-7.9
CN(C)CCN(C(=O)c1ccc2c(c1)CCCC2)c1nc2c(F)cccc2s1	38.7	28.0	4.6	-5.0	16.1	-4.1
Cc1sc2ncnc(NCCCN3CCCC3=O)c2c1C	-7.8	36.9*	8.3	5.4	8.0	8.9
C#CCOCCOCCOCCNc1nc(N2CCN(C(=O)[C@H](CCCCN)n3cc([C@@H](N)CO)nn3)CC2)nc(N2CCN(C(=O)[C@H](Cc3cc4ccccc4[nH]3)n3cc([C@@H](N)Cc4ccc(O)cc4)nn3)CC2)n1	55.3*	14.6	-6.5	5.3	2.8	0.2
Cc1ccc(CNC(=O)Cc2ccc(-n3cccc3)cc2)cc1	-2.0	9.4	5.4	-3.1	2.2	-13.2
O=C(c1ccco1)N1CCN(C(=S)Nc2ccc(Br)cc2Cl)CC1	1.8	/	/	/	/	/
CCN(CC(=O)Nc1c(F)cccc1F)C(=O)C1CCCN(C(=O)c2ccc(Cl)cc2)C1 (configuration not stated)	30.9	-2.4	7.0	-6.2	10.8	-3.1
CCCCN1C(=N)N([C@@H](C)CN2CCC[C@H]2CN2C(N)=NC[C@@H]2Cc2ccccc2)C[C@H]1[C@H](C)CC	21.1	/	4.4	-3.0	/	/
C=CCn1c(=NC(=O)c2cc(Cl)sc2Cl)sc2cc(S(N)(=O)=O)ccc21	-1.8	-6.5	0.9	-2.2	10.5	7.8
COc1cc2cncc(Cc3ccc(Cl)cc3)c2cc1OC	14.7	/	-4.2	10.7	/	-18.5
O=C(N/N=C/c1cc(Cl)c(O)c(Cl)c1)c1cc2c(ccc3ccccc32)o1	14.2	37.2*	-13.7	3.4	10.5	11.8
O=C(Cn1nc(-c2ccccc2Cl)ccc1=O)Nc1ccccc1-c1ccccc1	55.8*	8.1	9.3	12.5	2.7	-11.7
COC/C=C/C1=CC2=CC(=O)C(C)(OC(=O)c3cnc4ccccc4n3)C(=O)C2=CN1C1CCCCC1 (configuration not stated)	16.7	35.5*	-1.1	5.2	-0.2	-3.4
C=CC(=O)Nc1ccc(CN2C(=O)N(c3c(Cl)c(OC)cc(OC)c3Cl)Cc3cnc(NCCCCN(CC)CC)nc32)cc1	62.9*	/	-1.0	-3.0	/	/
CC(C)c1cc(NC(=O)CCl)on1	-19.3	104.3*	3.4	4.4	1.5	2.4
SMILES	Apaf1 inhib	GSTO1 counter	procasp7 counter	procasp3 activ	EBNA-1 inh	ZTA counter
CC1(OC(=O)c2cnc3ccccc3n2)C(=O)C=C2C=C(C3CC3)OC=C2C1=O (configuration not stated)	-1.7	42.6*	-1.9	-0.4	27.5*	47.7*
Cc1ccc(NS(=O)(=O)c2ccc3c(c2)CC(=O)N3)cc1F	-6.2	/	2.8	-1.5	/	-15.7
c1csc(Cc2nn3c(-c4ccncc4)nnc3s2)c1	77.5*	-0.1	-8.7	-6.4	0.9	-1.0
C=CCn1c(=NC(=O)c2sc3ccccc3c2Cl)sc2cc(S(N)(=O)=O)ccc21	-21.4	-5.6	-1.2	-3.6	31.0*	5.2
Cc1c(C(=O)O)cccc1-c1ccc(/C=C2\SC(=O)NC2=O)o1	22.9	35.3*	-20.2	-11.1	-9.5	4.1
CC(CCc1ccccc1)NC(=O)CN1CCSc2ccccc21 (configuration not stated)	19.9	36.3*	-2.9	1.2	0.0	5.8
O=C1C=C(Nc2ccc(O)cc2)C(=O)c2ccccc21	15.1	38.5*	12.7	-2.1	3.0	7.5
O=C(CCl)N(c1ccccc1)C1CCCCC1	6.2	66.8*	-4.7	-3.1	-17.3	12.2
CN(C)S(=O)(=O)c1cccc(NC(=O)CN2C(=O)NC3(CCc4ccccc4C3)C2=O)c1 (configuration not stated)	9.3	-1.4	-4.1	-4.7	-9.5	2.8
Cc1c(Br)c(O)c(Br)c2sc(=O)oc12	19.5	73.7*	-33.0	-22.7	-0.9	1.8
Clc1ccc(OCc2nn3c(-c4ccccc4)nnc3s2)c(Cl)c1	-14.2	2.5	9.6	-1.2	11.2	4.4
Cc1ccc(C)c(N=Cc2c(O)c3ccccc3oc2=O)c1	7.3	4.2	19.3	10.0	-14.7	-1.3
CCCn1c(N)c(C(=O)COC(=O)c2cccc(S(=O)(=O)N3CCOCC3)c2)c(=O)[nH]c1=O	-7.1	/	-3.3	-5.1	/	-6.3
CCOc1cc(C(C(=O)NCC2CCCO2)N(C(=O)Cn2nnc3ccccc32)c2ccccc2C(C)=O)ccc1O (configuration not stated)	-1.0	3.0	7.6	2.6	-3.0	-5.2
CCOc1cc(/C=C2\C(=O)N(c3nc(-c4ccc(Br)cc4)cs3)N=C2c2ccccc2)ccc1O	53.4*	-47.4	-4.7	-0.8	6.6	-5.2
O=C(CSc1ccc(Cl)cc1)c1ccco1	5.1	36.5*	8.1	3.5	4.8	-6.6
Cc1ccc(-c2nn(-c3ccccc3)cc2/C=C/C(=O)O)o1	-3.0	-2.3	-14.0	-15.9	-10.7	-21.4

Screening results (PubChem BioAssay)
